S1P3 antag = S1P3 (human) receptor antagonism. CHO S1P3 NFAT-BLA reporter, FRET fluorescence, antagonist mode. inhibition, % at 4.98 µM. 0.27% of 170,000 active;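 active means inhibition above the plate cutoff, the mean inhibition of test wells on that plate plus 3 SD, cut at about 28% in these data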;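 further: cells challenged with S1P at its EC80 of 0.8 µM; blue over green emission ratio from cleaved BLA substrate after 4 h stimulation; 0% = S1P-stimulated wells and 100% = unstimulated DMSO-only wells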
Target sequence (Q99500 whole entry, looked up): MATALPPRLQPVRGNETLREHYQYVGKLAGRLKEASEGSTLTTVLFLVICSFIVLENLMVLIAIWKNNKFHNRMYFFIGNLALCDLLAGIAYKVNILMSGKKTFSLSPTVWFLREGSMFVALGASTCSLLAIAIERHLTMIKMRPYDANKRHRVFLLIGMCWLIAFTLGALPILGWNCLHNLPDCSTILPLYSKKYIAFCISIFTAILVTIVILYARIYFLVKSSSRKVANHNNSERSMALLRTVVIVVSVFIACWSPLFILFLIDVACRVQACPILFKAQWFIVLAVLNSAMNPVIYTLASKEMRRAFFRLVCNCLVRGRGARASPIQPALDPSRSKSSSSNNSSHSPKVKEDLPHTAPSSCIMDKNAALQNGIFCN
Yeast life ext = extends the lifespan of yeast. S. cerevisiae growth with nicotinamide, OD615; deaD strain in restrictive glucose medium. inhibition of the nicotinamide effect, % at 10 µM. 0.68% of 130,000 active. AID 775;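 active means inhibition above a set limit, placed 3 SD over the median of all compounds, cut at about 26% in these data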;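 further: 0% = nicotinamide-treated wells and 100% = cells grown without nicotinamide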
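Buffer or medium: CSMM-D glucose medium, restrictive; test system: modified budding yeast, DeaD strain; compound: single dose 10 µM compound, 0.25% DMSO; schedule: culture preincubation 4 h, compound exposure 48 h, both 30 °C; detection: optical density (absorbance) at 615 nm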
Yeast growth inh = yeast BB579 growth reduction in restrictive medium | S. cerevisiae BB579 growth, OD615, 48 h | inhibition, % at 10 µM | 0.51% of 140,000 active;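 active means inhibition above a set limit, 3 SD over the mean compound inhibition, cut at about 44% in these data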
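System: Saccharomyces cerevisiae DeaD strain BB579, replicative lifespan model yeast | Buffer or medium: Restrictive glucose-based CSMM-D medium | Times: 4 h preincubation and 48 h exposure at 30 °C | Detection: OD615 turbidity measurement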
* hit, by the source's call; x = not tested or not shown. The list is not random: actives were taken first. Their share in the collection is about 0.98%.

SMILES | S1P3 antag | Yeast life ext | Yeast growth inh
COc1ccc2noc3c2c1C(=O)c1ccccc1-3 | 4.1 | x | x
O=C(O)C(=O)/C(=C\c1ccccc1)c1ccc2ccccc2n1 | x | -2.9 | -21.8
O=C(O)/C(=C\c1cccs1)Sc1nnc(-c2ccc(F)cc2)o1 | 3.0 | x | x
COC(=O)/C(=C1/Oc2ccc(C)cc2S1)C(F)(F)F | 3.4 | 9.9 | -45.4
CSC1=N/C(=C\c2ccccc2)C(=O)N1C | x | -16.7 | -4.8
O=C(Cn1c2ccc(F)cc2c2nc3n(c(=O)c21)CCS3)Nc1ccc(Cl)cc1F | 6.4 | x | x
CCN(CC)S(=O)(=O)c1cc(NS(=O)(=O)c2cccc(Cl)c2Cl)ccc1C | -1.5 | 20.0 | -24.6
CCCc1cc(=O)[nH]c(SCC(=O)N2CCN(c3ccccc3)CC2)n1 | -11.6 | -21.8 | -30.8
Cc1cc2c(NC(=O)Nc3ccc(F)cc3)cccc2nn1 | -4.3 | x | x
Cc1cc(C)c2c(n1)sc1c(N3CCOCC3)ncnc12 | 11.6 | x | x
CCn1c2ccc(Cl)cc2c2nc3ccccc3nc21 | x | -22.5 | 1.5
Cc1cc(C)cc(Oc2ccccc2/C=N\O)c1 | x | -13.2 | -65.7
COc1ccc(/C=N/n2cnc3c([nH]c4ccc(Br)cc43)c2=O)cc1CN1CCOCC1 | x | -6.5 | -3.7
O=S(=O)(c1ccc(Cl)nc1)N1CCN(Cc2ccc3c(c2)OCO3)CC1 | x | 1.8 | 17.0
CCCCN(CCCC)C(=S)N/N=C/c1c(C)[nH]n(-c2ccccc2)c1=O | x | -11.9 | 78.0*
Cc1ccc(S(=O)(=O)N(CC(=O)Nc2cccc(N(C)S(C)(=O)=O)c2)c2ccc(Cl)c(Cl)c2)cc1 | x | -0.1 | -35.8
Cc1ccc2oc3c(c(=O)c2c1)C(c1cccc(O)c1)N(c1ccccn1)C3=O (stereo unspecified) | -5.2 | -7.0 | -8.0
O=C(COc1ccc2ccccc2c1)Nc1cccc(C(=O)Nc2ccccc2C(=O)O)c1 | 12.3 | 63.7* | -35.1
Cc1ccc(S(=O)(=O)N[C@@H](Cc2ccccc2)C(=O)CCl)cc1 | -5.9 | 49.4* | -34.9
Cc1ccc2nc(-c3ccc(NS(C)(=O)=O)cc3)cc(-c3ccccc3)c2c1 | x | -29.7 | 90.4*
CCC(=O)N(C)/C=C1\Sc2ccccc2C1=O | x | -31.6 | -21.1
O=S1(=O)Nc2c(ccc3cccnc23)-c2ccccc21 | 14.0 | -12.6 | 99.7*
COc1ccc(-c2nnc3sc(C(C)N4C(=O)c5ccccc5C4=O)nn23)cc1 (stereo unspecified) | -14.2 | 30.5* | -22.8
O=C1C2CCCN2C(c2cccc(F)c2)N1c1cccc(Cl)c1 (stereo unspecified) | 68.1* | -2.3 | -10.5
O=C(O)c1ccc(N(c2ccccc2)c2ccccc2)cc1 | x | x | 44.4*
SMILES | S1P3 antag | Yeast life ext | Yeast growth inh
COc1cccc(CC(=O)Nc2ccc3nc(C)sc3c2)c1 | -21.8 | -2.6 | 79.3*
O=S(=O)(c1cc(Cl)ccc1Cl)N1CCN(Cc2ccc3c(c2)OCO3)CC1 | 86.5* | -2.7 | -20.0
O=C(O)Cc1c(-c2ccccc2Cl)c2cc(Br)ccc2[nH]c1=O | -0.5 | x | x
CCCCN(CCCC)c1nc(OC)nc(-n2nnc(C(C)=O)c2C)n1 | x | 28.2 | -18.1
Cc1ccc(C)n1-n1c(C)nc2sc(-c3ccccc3)cc2c1=O | 54.8* | -8.1 | -22.3
CCCC(NS(=O)(=O)c1ccc(C)cc1)C(=O)O (stereo unspecified) | x | -5.2 | -41.1
O=c1[nH]n(-c2cccc3cccnc23)c(=O)c2ccccc12 | -0.1 | -3.0 | -36.4
O=C(NCc1cccnc1)c1nnc(Cc2ccc(F)cc2)o1 | -11.4 | -6.8 | 7.1
Cc1ccc2c(c1)c1c3n2CCCNC3CCC1 (stereo unspecified) | 14.4 | 5.3 | -1.4
C1COCCNCCOCCOCCN1 | x | -8.6 | -35.3
O=C(O)c1ccc(N2CCCC2=O)cc1 | -9.3 | -12.0 | 26.5
Cc1ccc(NC(=S)Nc2ccc(Cl)c(Cl)c2)c(OC(F)F)c1 | 13.7 | -8.1 | 85.4*
COC(=O)CCCCC(=O)C1C(=O)CC(C)(C)C(C(=O)OC)C1=O (stereo unspecified) | -15.5 | 36.2 | -67.3
Cc1nn(-c2ccccc2Cl)c(Cl)c1/C=N/Nc1cccc(C(=O)O)c1 | -3.0 | -10.4 | 28.8
Clc1nssc1=Nc1ccccc1 | -8.7 | x | x
Cc1cccc(C(=O)NNC(=O)c2ccccc2)c1 | -18.6 | -5.0 | -42.1
O=C(O)CCSc1ccc([N+](=O)[O-])cc1[N+](=O)[O-] | 3.2 | x | x
CSCC[C@H](NC(=O)OC(C)(C)C)C(=O)N/N=C/c1cccc2cccnc12 | 14.0 | x | x
CC(=O)Nc1nc(C)c(Oc2ccccc2)c(=O)[nH]1 | 2.2 | 81.4* | -40.0
CCc1ccc(/C=C/C(=O)c2cc(Br)ccc(=O)c2O)cc1 | x | -10.0 | 88.6*
O=S(=O)(Nc1ccccn1)c1cccc(S(=O)(=O)c2ccc(Br)cc2)c1 | -11.5 | x | x
Nc1ccc(Br)c2c1C(=O)c1ccccc1C2=O | x | -24.9 | 16.9
Cc1cc(/C=N/n2cnnc2)c(C)n1-c1ccccc1 | x | -13.8 | -22.2
C=CCn1c(SCC(=O)c2ccc(CNC(C)=O)o2)nc2scc(C3CC3)c2c1=O | -3.1 | -5.2 | -30.1
Cc1ccc(O)c(C(=O)CC(=O)c2cccc(F)c2)c1 | -4.6 | -3.7 | 51.1*
SMILES | S1P3 antag | Yeast life ext | Yeast growth inh
CCOC(=O)c1ccc2c(c1)n(CCO)c(C)[n+]2CC | -3.0 | 71.2* | 7.9
COc1cccc(C(=O)NC(=O)Nc2cc(C)[nH]n2)c1 | -7.7 | x | x
C/C(=N\NC(=O)c1cccc(Cl)c1)c1cccc(NC(=O)c2ccco2)c1 | x | -14.3 | -13.3
Clc1ccc(N=c2ssnc2Cl)cc1 | x | x | 76.9*
O=C(O)C(=O)/C(=C\c1cccc2ccccc12)c1ccc2ccccc2n1 | x | 30.0* | -45.7
O=C(Nc1cccc(N=Cc2cc(Br)cc(Br)c2O)c1)c1ccco1 | 0.2 | -10.1 | 99.9*
COc1ccccc1C(=O)NNC(=S)NC(=O)c1cc(OC)c(OC)c(OC)c1 | -18.7 | x | x
CC(=C1C(=O)c2ccccc2C1=O)N1CCN(CCN=CC2=C(O)CC(C)(C)CC2=O)CC1 | -8.3 | 34.3* | -18.6
S=C(NCC1CCCCC1)Nc1ccc(Oc2ccccc2)cc1 | 0.8 | -1.2 | 48.9*
CCCn1nnnc1SCC(=O)NNC(=O)c1ccco1 | 1.4 | x | x
Cc1cc(NC(=O)c2cc(-c3ccccn3)nc3ccccc23)no1 | 0.9 | -9.0 | -10.2
CCCn1c(SCC(=O)Nc2ccc(OC)cc2[N+](=O)[O-])n[nH]c1=O | 6.6 | x | x
CC(=O)c1ccc(N=Cc2c(O)n(-c3cc(Cl)ccc3N3CCOCC3)c(=O)c3ccccc23)cc1 | x | -2.6 | -27.7
CC1CCCC2(C1)NC(=S)N(c1ccccc1)N2 (stereo unspecified) | x | -32.1 | 87.1*
Cc1ccc(S(=O)(=O)NCCNc2ccc([N+](=O)[O-])cc2C(F)(F)F)cc1 | x | -17.1 | -41.9
CC(C)Cn1c(=O)c(C(=O)Nc2ccncc2)c(O)c2ccccc21 | -0.5 | x | x
Cc1ccc(/C=N/Nc2nncc(-c3ccccc3)n2)o1 | -8.5 | x | x
CCOC(=O)NNS(=O)(=O)c1cc(Br)ccc1Br | 6.9 | x | x
CCOC(=O)c1cnc(-n2nc(C)cc2C)nc1Nc1ccccc1OC | x | -0.1 | -32.6
COc1ccc(OC)c(C2CC(=O)N3CN(c4ccccc4)CSC3=C2C#N)c1 (stereo unspecified) | -28.0 | -11.0 | -26.2
Cc1cc(/C=N/n2cnnc2)c(C)n1-c1ccc(OCc2ccc(Cl)cc2Cl)cc1 | x | -11.3 | 46.3*
